# PMC11954587 (JAC-Antimicrobial Resistance, 2025)
# “Also recorded” adds a separate entry of the source. Where two headings read alike, the source gives them in different places. Residues, ends and D or L forms follow the SMILES beside them.
# Columns and labels:
# [1] = system: multi-drug-resistant Gram-negative bacteria; type: in vivo, human; conditions: for Microbiology efficacy (TOC): test of cure visit, 14-days post treatment
# Method in brief: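 VAP was diagnosed by positive sputum culture of multi-drug-resistant Gram-negative bacteria plus clinical signs, laboratory tests and CT. Aerosol: 50 mg powder dissolved in 5 mL distilled water, given whole or split into two 25 mg doses, nebulized over 30 min by vibrating mesh device, combined with IV dosing. Outcomes were assessed at end of treatment and test of cure.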
# [2] = Adverse events in VAP patients during polymyxin B treatment; type: in vivo, human
# [3] = patients with bloodstream infections; cited from earlier work
# P. aeruginosa strains = conditions: animal model, cited from earlier work
# epithelial cells = conditions: in vitro; cited from earlier work
# [4] = cited from earlier work
# K. pneumoniae = conditions: cited from earlier work
# [5] = aerosolized delivery of CMS; cited from earlier work
# [6] = four patients during polymyxin B treatment
compound,measurement,setting,value
"CC[C@H](C)CCCCC(=O)N[C@@H](CCN)C(=O)N[C@H](C(=O)N[C@@H](CCN)C(=O)N[C@H]1CCNC(=O)[C@H]([C@@H](C)O)NC(=O)[C@H](CCN)NC(=O)[C@H](CCN)NC(=O)[C@H](CC(C)C)NC(=O)[C@@H](Cc2ccccc2)NC(=O)[C@H](CCN)NC1=O)[C@@H](C)O [polymyxin B] (HELM PEPTIDE1{[CC[C@H](C)CCCCC(=O)[*:2]].[Dab].T.[Dab].[Dab].[Dab].[dF].L.[Dab].[Dab].T}$PEPTIDE1,PEPTIDE1,5:R3-11:R2$$$V2.0)",Clinical outcome (EOT and TOC),"[1]; Patient 1, CRKP VAP, inhalation 25 mg + intravenous 50 mg q12h, 5 d",improved
same,Microbiology efficacy (TOC),"[1]; Patient 1, organism found",CRKP
same,Microbiology efficacy (TOC),[1]; Patient 2,negative
same,Note (sputum culture during treatment),"[1]; Patient 3, inhalation 25 mg + intravenous 75 mg q12h","CRKP and CRPA were negative after treatment for 6 days, then Serratia marcescens and Chryseobacterium meningosepticum showed positive"
same,Microbiology efficacy (TOC),[1]; Patient 3,CRKP and CRPA negative
same,Clinical outcome (EOT and TOC),"[1]; Patient 4, CRE (E. cloacae) VAP, inhalation 25 mg + intravenous 75 mg q12h, 11 d",improved
same,Microbiology efficacy (TOC),[1]; Patient 4,negative
same,clinical improvement or cure / alleviation of clinical symptoms (patients),"[1]; four VAP patients, aerosolized and intravenous polymyxin B",Three of the patients exhibited alleviation of clinical symptoms; also recorded: three of them reaching clinical improvement or cure
same,bacterial eradication (patients),"[1]; four VAP patients, aerosolized and intravenous polymyxin B, sputum culture",All four patients achieved bacterial eradication
same,Adverse events,"[2]; Patient 1, inhalation 25 mg + intravenous 50 mg q12h, 5 d",none
same,Adverse events,"[2]; Patient 2, inhalation 25 mg + intravenous 100 mg q12h, 5 d",none
same,Adverse events,"[2]; Patient 3, inhalation 25 then 50 mg + intravenous 75 mg q12h, 12 d",hyperpigmentation
same,Adverse events,"[2]; Patient 4, inhalation 25 mg + intravenous 75 mg q12h, 11 d",hyperpigmentation
same,nephrotoxicity,[2]; [6],No cases of nephrotoxicity
same,neurotoxicity,[2]; [6],no reports of neurotoxicity
same,hyperpigmentation (number of patients),[2]; of four patients,two patients
same,chest CT imaging,"[2]; patients, combined aerosol and intravenous treatment",recovery of chest CT imaging
same,elimination half-life,[3],12.5 ± 3.11 h
same,maximum ELF concentrations,P. aeruginosa strains; aerosolized,184.0 ± 35.1 mg/L
same,lung histopathology,P. aeruginosa strains; at maximum ELF concentrations 184.0 ± 35.1 mg/L,reduced lung inflammation and preserved lung epithelial integrity
same,concentration that induced toxic metabolic response perturbations,epithelial cells,1000 µM
same,cure and improved rates,"[4]; aerosol doses of 50 mg twice a day, VAP patients",95%
same,clinical outcome,"[4]; inhaled polymyxin B, pneumonia patients",favourable clinical outcome of cure and improvement
same,eradication rate of K. pneumoniae,"K. pneumoniae; aerosol 50 mg twice a day (with intravenous), P < 0.003",92.1%
same,eradication rate of K. pneumoniae,K. pneumoniae; intravenous treatment alone,70.1%
colistimethate [CMS],rate of clinical cure (OR),[5],1.61
same,rate of microbiological eradication (OR),[5],1.37
